How the values were obtained:
[1] = tested on: Human immunodeficiency virus 1; experiment: Antiviral activity against HIV1 A17 harboring protease L10F, V32I, M46I, I47V, Q58E and I84V mutant infected in human MT4 cells assessed as inhibition of virus-induced cell death after 5 days by MTT assay relative to wild type HIV1 pNL4-3; format: functional
[2] = tested on: Human immunodeficiency virus 1; experiment: Antiviral activity against HIV1 harboring protease L10I, I13V, G16A, Q18H, L33F, N37D, M46I, I54V, G57R, Q61H,I62V, L63P, A71L, I72T, L76V, V77I, V82A, N88G, L90M, I93L mutant infected in human MT4 cells assessed as inhibition of virus-induced cell death after 5 days by MTT assay relative to wild type HIV1 pNL4-3; format: functional
[3] = tested on: Human immunodeficiency virus 1; experiment: Antiviral activity against wild type HIV1 pNL4-3 infected in human MT4 cells assessed as inhibition of virus-induced cell death after 5 days by MTT assay in presence of 50% human serum; format: functional, organism-based; conditions: Human immunodeficiency virus 1, pNL4-3, MT4, 120 h
[4] = tested on: Human immunodeficiency virus 1; experiment: Antiviral activity against wild type HIV1 pNL4-3 infected in human MT4 cells assessed as inhibition of virus-induced cell death after 5 days by MTT assay; format: functional, organism-based; conditions: Human immunodeficiency virus 1, pNL4-3, MT4, 120 h
In short: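 EC50 measured against wild-type virus in MT-4 cells, with no human serum added.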

[5] = tested on: Human immunodeficiency virus 1; experiment: Antiviral activity against HIV1 isolate 1 harboring protease L10I, E35D, N37D, M46I, I54V, G57R, L63P, A71V, T74P, I84V, L90M, I93L mutant infected in human MT4 cells assessed as inhibition of virus-induced cell death after 5 days by MTT assay relative to wild type HIV1 pNL4-3; format: functional
[6] = tested on: Human immunodeficiency virus 1; experiment: Antiviral activity against HIV1 B26 harboring protease L33F, K45I, M46I, I50V, A71V and V82F mutant infected in human MT4 cells assessed as inhibition of virus-induced cell death after 5 days by MTT assay relative to wild type HIV1 pNL4-3; format: functional
[7] = AUC in rat at 5 mg/kg, po; format: ADME, organism-based; parameters: dose 5 mg/kg, route oral; conditions: plasma
In short: (§1)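 Rats given a single 5 mg/kg oral dose with no ritonavir. Plasma Cmax is reported in μg/mL and AUC in μg h/mL.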

[8] = Cmax in rat at 5 mg/kg, po; format: ADME, organism-based; parameters: dose 5 mg/kg, route oral; conditions: in vivo; in short: as §1
[9] = Cmax in rat at 5 mg/kg, po co-administered with 5 mg/kg of CYP3A4 inhibitor ritonavir; format: ADME, organism-based; parameters: dose 5 mg/kg, route oral; conditions: in vivo
In short: (§2)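 Rats given 5 mg/kg orally together with 5 mg/kg ritonavir. Plasma Cmax is reported in μg/mL and AUC in μg h/mL.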

[10] = AUC in rat at 5 mg/kg, po co-administered with 5 mg/kg of CYP3A4 inhibitor ritonavir; format: ADME, organism-based; conditions: plasma; in short: as §2
[11] = Oral bioavailability in rat at 5 mg/kg; format: ADME, organism-based; conditions: in vivo
[12] = Oral bioavailability in rat at 5 mg/kg co-administered with 5 mg/kg of CYP3A4 inhibitor ritonavir relative to iv dose without ritonavir co-administration; format: ADME, organism-based; conditions: in vivo
In short: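 Rats given 5 mg/kg orally with 5 mg/kg ritonavir. Bioavailability (%) is calculated against an IV dose given without ritonavir.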

| Compound | fold change (FC) [1] | fold change (FC) [2] | EC50 [3] [nM] | EC50 [4] [nM] | fold change (FC) [5] | fold change (FC) [6] | AUC [7] [ng·h/mL] | Cmax [8] [ng/mL] | Cmax [9] [ng/mL] | AUC [10] [ng·h/mL] | bioavailability [11] [%] | bioavailability [12] [%] |
| --- | --- | --- | --- | --- | --- | --- | --- | --- | --- | --- | --- | --- |
| CNC(=O)c1ccc(-c2ccc(C[C@H](NC(=O)[C@@H](NC(=O)OC)C(C)(C)C)[C@@H](O)C[C@H](Cc3ccccc3)NC(=O)[C@@H](NC(=O)OC)C(C)(C)C)cc2)cc1 | 1 | 1 | 56 | 4 | 7 | 1 |  |  |  |  |  |  |
| Cc1cccc(C)c1OCC(=O)N[C@@H](Cc1ccccc1)[C@@H](O)C[C@H](Cc1ccccc1)NC(=O)[C@H](C(C)C)N1CCCNC1=O [LOPINAVIR] | 59 | 234 |  |  | 62 | 211 |  |  |  |  |  |  |
| COC(=O)N[C@H](C(=O)N[C@H](Cc1ccc(-c2ccccn2)cc1)C[C@H](O)[C@H](Cc1ccccc1)NC(=O)[C@@H](N1CCN(Cc2cccc(C(C)(C)O)n2)C1=O)C(C)(C)C)C(C)(C)C | 3 | 2 |  |  | 57 | 7 |  |  |  |  |  |  |
| COC(=O)N[C@H](C(=O)N[C@@H](Cc1ccccc1)C[C@H](O)[C@H](Cc1ccc(-c2ccnc(F)c2)cc1)NC(=O)[C@@H](NC(=O)OC)C(C)(C)C)C(C)(C)C | 10 | 2 | 7 | 2 | 30 | 10 |  |  |  |  |  |  |
| COC(=O)N[C@H](C(=O)N[C@@H](Cc1ccccc1)C[C@H](O)[C@H](Cc1ccc(-c2ccncc2)cc1)NC(=O)[C@@H](NC(=O)OC)C(C)(C)C)C(C)(C)C | 2 |  | 34 | 13 |  | 3 |  |  |  |  |  |  |
| COC(=O)N[C@H](C(=O)N[C@@H](Cc1ccccc1)C[C@H](O)[C@H](Cc1ccc(-c2cnccn2)cc1)NC(=O)[C@@H](NC(=O)OC)C(C)(C)C)C(C)(C)C | 7 |  | 151 | 54 |  | 4 |  |  |  |  |  |  |
| COC(=O)N[C@H](C(=O)N[C@@H](Cc1ccccc1)C[C@H](O)[C@H](Cc1ccc(-c2cncnc2)cc1)NC(=O)[C@@H](NC(=O)OC)C(C)(C)C)C(C)(C)C | 41 |  | 58 | 2 |  | 74 |  |  |  |  |  |  |
| COC(=O)N[C@H](C(=O)N[C@@H](Cc1ccccc1)C[C@H](O)[C@H](Cc1ccc(-c2cnc3ccccc3c2)cc1)NC(=O)[C@@H](NC(=O)OC)C(C)(C)C)C(C)(C)C |  |  |  |  |  |  | 30 | 20 | 220 | 1850 | 1 | 63 |
| COC(=O)N[C@H](C(=O)N[C@@H](Cc1ccccc1)C[C@H](O)[C@H](Cc1ccc(-c2ccc(F)nc2)cc1)NC(=O)[C@@H](NC(=O)OC)C(C)(C)C)C(C)(C)C | 12 | 7 | 14 | 3 | 58 | 14 |  |  |  |  |  |  |
| COC(=O)N[C@H](C(=O)N[C@@H](Cc1ccccc1)C[C@H](O)[C@H](Cc1ccc(-c2ccccc2)cc1)NC(=O)[C@@H](NC(=O)OC)C(C)(C)C)C(C)(C)C | 21 |  | 95 | 4 |  | 12 |  |  |  |  |  |  |
| COC(=O)N[C@H](C(=O)N[C@@H](Cc1ccccc1)C[C@H](O)[C@H](Cc1ccc(-c2cccc(N)c2)cc1)NC(=O)[C@@H](NC(=O)OC)C(C)(C)C)C(C)(C)C | 3 | 1 | 20 | 5 | 9 | 3 | 20 | 100 | 100 | 70 | 1 | 5 |
| COC(=O)N[C@H](C(=O)N[C@@H](Cc1ccccc1)C[C@H](O)[C@H](Cc1ccc(-c2ccc(CO)nc2)cc1)NC(=O)[C@@H](NC(=O)OC)C(C)(C)C)C(C)(C)C | 0.2 | 2 | 45 | 14 | 12 | 0.6 |  |  |  |  |  |  |
| COC(=O)N[C@H](C(=O)N[C@@H](Cc1ccccc1)C[C@H](O)[C@H](Cc1ccc(-c2ccc(CO)cc2)cc1)NC(=O)[C@@H](NC(=O)OC)C(C)(C)C)C(C)(C)C | 2 | 2 | 18 | 5 | 45 | 2 |  |  | 10 | 10 | 0 | 0.3 |
| COC(=O)N[C@H](C(=O)N[C@@H](Cc1ccccc1)C[C@H](O)[C@H](Cc1ccc(-c2ccc(N)cc2)cc1)NC(=O)[C@@H](NC(=O)OC)C(C)(C)C)C(C)(C)C | 7 | 7 | 38 | 6 | 45 | 9 |  |  |  |  |  |  |
| COC(=O)N[C@H](C(=O)N[C@@H](Cc1ccccc1)C[C@H](O)[C@H](Cc1ccc(-c2ccc(C(C)=O)cc2)cc1)NC(=O)[C@@H](NC(=O)OC)C(C)(C)C)C(C)(C)C | 9 | 4 | 3 | 1 | 28 | 8 |  |  | 50 | 220 | 0 | 27 |
| COC(=O)N[C@H](C(=O)N[C@@H](Cc1ccccc1)C[C@H](O)[C@H](Cc1ccc(-c2cccc(CO)c2)cc1)NC(=O)[C@@H](NC(=O)OC)C(C)(C)C)C(C)(C)C | 1 | 4 | 92 | 21 | 52 | 1 |  |  |  |  |  |  |
| COC(=O)N[C@H](C(=O)N[C@@H](Cc1ccccc1)C[C@H](O)[C@H](Cc1ccc(-c2ccc(O)cc2)cc1)NC(=O)[C@@H](NC(=O)OC)C(C)(C)C)C(C)(C)C | 3 |  | 71 | 13 |  | 3 |  |  |  |  |  |  |
| COC(=O)N[C@H](C(=O)N[C@@H](Cc1ccccc1)C[C@H](O)[C@H](Cc1ccc(-c2ccc(OC)cc2)cc1)NC(=O)[C@@H](NC(=O)OC)C(C)(C)C)C(C)(C)C | 48 | 18 | 3 | 1 | 34 | 30 |  |  | 50 | 270 | 0 | 14 |
| CNC(=O)c1cccc(-c2ccc(C[C@H](NC(=O)[C@@H](NC(=O)OC)C(C)(C)C)[C@@H](O)C[C@H](Cc3ccccc3)NC(=O)[C@@H](NC(=O)OC)C(C)(C)C)cc2)c1 | 0.4 |  | 842 | 159 |  | 0.5 |  |  |  |  |  |  |
| COC(=O)N[C@H](C(=O)N[C@@H](Cc1ccccc1)C[C@H](O)[C@H](Cc1ccc(-c2ccc(C#N)nc2)cc1)NC(=O)[C@@H](NC(=O)OC)C(C)(C)C)C(C)(C)C | 8 | 3 | 23 | 6 | 16 | 12 |  |  |  |  |  |  |

Source: ChEMBL document CHEMBL1833957, “P1-substituted symmetry-based human immunodeficiency virus protease inhibitors with potent antiviral activity against drug-resistant viruses” (J Med Chem, 2011)
